Where two headings read alike, the source gives them in different places.
What was measured:
healthy subjects [1] = test: First-in-human trial, food-interaction; assay type: in vivo
Outline: (§1)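 Safety covered all dosed subjects in the SAD, MAD and FI phases: AEs (MedDRA 21.1), concomitant medication, vital signs, ECGs, physical exams and safety labs. BP was taken after 5 min supine, then ≥1 min sitting and 1–3 min standing. Orthostasis was defined as an SBP fall ≥20 mmHg or DBP fall ≥10 mmHg within 3 min standing. TEAEs were summarized by treatment, organ class, severity and drug-relatedness.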

[2] = FI phase pharmacokinetics; assay type: in vivo, human
Outline: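 Open-label, randomized two-period crossover in 14 healthy subjects. Each received a single 10 mg oral tablet fasted, or ~30 min after a high-fat meal (800–1000 kcal). Washout was 21 days. Plasma (K-EDTA) was sampled predose and 15 min–48 h postdose, plus days 7 and 14 (period 1) and days 5 and 9 (period 2), and assayed by validated LC-MS/MS (LLOQ 1.00 ng/mL). Cmax, AUCτ and AUCinf were compared by ANOVA (food, sequence, period fixed; subject-within-sequence random).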

healthy subjects [3] = test: SAD phase blood pressure; assay type: in vivo, human; details: for Mean SBP, LSMs difference from placebo: over 48 h
healthy subjects [4] = test: MAD phase blood pressure; assay type: in vivo, human
Outline: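 Double-blind MAD phase: four cohorts of 10 healthy subjects, randomized 4:1 to oral tablet (2, 5, 10, 15 mg) or placebo q.d. for 14 days after ≥10 h fast. BP and pulse were recorded predose daily and at 1, 2, 4, 6, 12 h on days 1, 2 and 14. Orthostatic BP was taken 24 and 48 h after the last dose. ANCOVA (treatment, time, treatment×time; random subject; predose covariate) gave LSM differences versus placebo with 95% CI.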

healthy subjects [5] = test: SAD phase CNS test battery; assay type: in vivo, human
healthy subjects [6] = test: First-in-human trial, all phases: overall safety and tolerability; assay type: in vivo
Outline: as §1

[7] = First-in-human trial, all phases: overall pharmacokinetics; assay type: in vivo
[8] = monkeys, preclinical experiments, cited from earlier work
rodents [9] = details: treated rodents; cited from earlier work
rodents [10] = details: in vivo; cited from earlier work
[11] = FI sequence 10 mg Fasted‐Fed (n = 7)
[12] = FI sequence 10 mg Fed‐Fasted (n = 7)

Fc1ccccc1Cc1nc(-c2nc(C(F)(F)F)n[nH]2)cn2ccnc12 [zagociguat, 8‐(2‐fluorobenzyl)‐6‐(3‐(trifluoromethyl)‐1H‐1,2,4‐triazol‐5‐yl)imidazo[1,2‐a]pyrazine]
Orthostatic hypotension events (healthy subjects [1]; FI phase): No orthostatic hypotension events
Subjects with dizziness TEAEs (healthy subjects [1]; FI phase, 10 mg, fed and fasted): Three
Subjects discontinued from study drug due to ≥1 TEAE (healthy subjects [1]; [11]): 0 n
Subjects with ≥1 SAE (healthy subjects [1]; [11]): 0 n
Subjects with ≥1 study drug related TEAE (healthy subjects [1]; [11]): 2 n
TEAEs (healthy subjects [1]; [11]): 7 n
Subjects discontinued from study drug due to ≥1 TEAE (healthy subjects [1]; [12]): 0 n
Subjects with ≥1 SAE (healthy subjects [1]; [12]): 0 n
Subjects with ≥1 study drug related TEAE (healthy subjects [1]; [12]): 1 n
TEAEs (healthy subjects [1]; [12]): 7 n
Food effect ([2]; FI 10 mg, high-fat meal vs fasted): no food effects were observed
C max LSM ratio fed vs. fasted ([2]; FI 10 mg, 95% CI: 0.94, 1.03): 0.99
Plasma concentration in predose samples of second treatment period ([2]; FI, 21-day washout, limit of quantification 1.00 ng/mL): below the limit of quantification
Mean SBP, LSMs difference from placebo (healthy subjects [3]; SAD 3 mg, 95% CI: −9.8, −0.1, p = 0.047): −4.9 mmHg
Mean SBP, LSMs difference from placebo (healthy subjects [3]; SAD 50 mg, 95% CI: −10.0, −0.5, p = 0.032): −5.2 mmHg
DBP change (healthy subjects [3]; SAD all dose groups): no decreases
SBP change (healthy subjects [3]; SAD other dose groups (1, 10, 20, 30 mg)): No decreases
Mean DBP, LSMs difference from placebo (healthy subjects [4]; MAD 2 mg q.d., over 14 days, 95% CI: −10.9, −1.3, p = 0.015): −6.1 mmHg
Mean SBP, LSMs difference from placebo (healthy subjects [4]; MAD 2 mg q.d., over 14 days, 95% CI: −11.6, −0.6, p = 0.032): −6.1 mmHg
DBP, maximum difference from placebo (healthy subjects [4]; MAD 5 mg q.d., day 14, 95% CI: −13.0, −2.0, p = 0.009): −7.5 mmHg
Mean DBP, LSMs difference from placebo (healthy subjects [4]; MAD 5 mg q.d., over 14 days, 95% CI: −11.0, −1.4, p = 0.014): −6.2 mmHg
SBP or DBP change (healthy subjects [4]; MAD 10 and 15 mg groups): No decreases
Reduction in mean diastolic blood pressure (healthy subjects [4]; maximum over dose groups): up to 7.5 mmHg
Reduction in mean systolic blood pressure (healthy subjects [4]; maximum over dose groups): up to 6.1 mmHg
pEEG and CNS tests, differences between placebo and zagociguat groups (healthy subjects [5]): No dose‐dependent or consistent statistically significant differences
Severity of observed TEAEs (healthy subjects [6]; across all study phases): mild and transient
Tolerability (healthy subjects [6]; all doses evaluated, all study phases): well‐tolerated
Bleeding time and bleeding events (healthy subjects [6]; all phases): no increases in bleeding time nor any bleeding events
Deaths or other serious AEs (healthy subjects [6]; all study phases): No deaths or other serious AEs
half-life ([7]; human, plasma, oral): 52.8 to 67.1 h
Exposure vs dose ([7]; single and multiple escalating doses): increased in a dose‐proportional manner
Geometric mean CSF/free plasma ratio ([8]; intravenous administration): 0.57
Geometric mean CSF/free plasma ratio ([8]; oral administration): 0.48
cGMP concentrations in CSF (rodents [9]): increases in cGMP concentrations
qEEG gamma band power (rodents [10]): increased gamma band power

Source: paper PMC10432884 (Clinical and Translational Science, 2023)
